Compounds with a hit are over-represented: about 2.9% of the library has one in this group of screens.
Apaf1 inhib: inhibitors of human Apaf-1 apoptosome. reconstituted apoptosome caspase-3 activity, DEVD-Rh110 fluorescence. inhibition, % at 20 µM. hit rate 0.71% among 330,000; active = inhibition of at least 40% at 20 µM
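Assay system – apoptosome proteins · Medium – Hepes buffer, pH 7.5 · Also added – cytochrome c with DEVD-Rh110 · Timing – 30 min compound preincubation, 50 min activation, room temperature · Detection – Rh110 fluorescence, excitation 480 nm, emission 540 nm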
MEKK3 PB1 HTS: MEKK3-MEK5 PB1 interaction, increase or decrease; hit rate 1.4% among 290,000; binding response (% of control), % at 10 µM; AID 1529; bead-based flow cytometry, Alexa488-MEK5 binding to MEKK3; actives lie on both sides; 0 = blocked by unlabeled MEK5, 100 = vehicle;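 active = binding response more than 3 SD above or below the average of its plate-row segment, actives on both sides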;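 also: Alexa488 bead fluorescence after subtracting the streptavidin-only scavenger bead signal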
MEKK2mut PB1 HTS: signal of MEK5 binding to mutant human MEKK2 PB1 domain; bead flow cytometry, Alexa488-MEK5 binding to MEKK2 mutant; percent response, % at 10 µM; hit rate 0.35% among 290,000; AID 1530; in the data active = percent response above about 24%, passing the limit was not always enough
UBC13 polyUb: human UBC13 polyubiquitination inhibition; P61088; UBC13 polyubiquitin chain formation, TR-FRET; inhibition, % at 20 µM; hit rate 0.47% among 330,000; AID 485273; in the data active = inhibition above about 45%, passing the limit was not always enough
Target sequence (P61088 whole entry, looked up): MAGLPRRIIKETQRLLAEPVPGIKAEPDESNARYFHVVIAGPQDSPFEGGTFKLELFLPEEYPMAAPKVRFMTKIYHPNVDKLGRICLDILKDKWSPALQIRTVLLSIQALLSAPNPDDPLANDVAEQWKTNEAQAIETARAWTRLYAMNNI
MEKK2 WT-MEK5: raises or lowers MEK5 binding to wildtype human MEKK2 PB1 domain; binding response (% of control), % at 10 µM; hit rate 1.1% among 290,000; AID 1531; bead flow cytometry, Alexa488-MEK5 binding to MEKK2 WT; actives lie on both sides; Q9Y2U5; in the data active = binding response below about 67% or above about 130%
MEKK2wt confirm: raises or lowers MEK5 binding to wildtype human MEKK2, retest. shares compounds with MEKK3 PB1 HTS. bead flow cytometry, Alexa488-MEK5 binding to MEKK2 WT; actives lie on both sides. binding response (% of control), % at 10 µM. hit rate 2.4% among 5,900; in the data active = binding response below about 16% or above about 210%; inactive = in between
MEKK2mut-MEK5: signal of MEK5 binding to mutant human MEKK2, retest | percent response, % at 10 µM | shares compounds with MEKK3 PB1 HTS | bead flow cytometry, Alexa488-MEK5 binding to MEKK2 mutant | hit rate 2% among 5,900; in the data active = percent response mostly above about 71%, no sharp cut-off; inactive = mostly below about 38%;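 also: higher means compound restores mutant binding toward wildtype level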
MEKK3-MEK5 inh: MEKK3-MEK5 PB1 inhibition, single concentration confirmation; shares compounds with MEKK3 PB1 HTS; bead flow cytometry, Alexa488-MEK5 binding to MEKK3; stronger effect = lower value; binding response (% of control), % at 10 µM; hit rate 1.8% among 5,900;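 active = binding response below 72% of control, or above a set upper limit, though filed actives all read lower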
Numbers stand for hits; i = inactive; nt = no result shown; + = active, no number; ! = not active in a repeat; [ ] = remark or other dose.

SMILES	Apaf1 inhib	MEKK3 PB1 HTS	MEKK2mut PB1 HTS	UBC13 polyUb	MEKK2 WT-MEK5	MEKK2wt confirm	MEKK2mut-MEK5	MEKK3-MEK5 inh
Cc1cccc(Cn2c(=O)c3c(nc4n3CCN4Cc3ccco3)n(C)c2=O)c1	i	2.0[inhibitor]	i	i	2.0[inhibitor]	nt	nt	nt
CN(C)C(=O)Nc1ccccc1	i	i	i	i	i	nt	nt	nt
O=S1(=O)[C@H]2C[C@@H]3CC[C@]2(CN1Cc1cccc(F)c1)O3	i	i	i	i	i	nt	nt	nt
N#C/C(=C\c1cc2ccccc2nc1N1CCOCC1)C(=O)Nc1ccc(N2CCOCC2)cc1	i	146	i	i	i	i	i	i
O=c1cc(-c2ccc3c(c2)OCCO3)oc2ccc(Cl)cc12	i	137.0	i	i	i	i	i	i
c1cc2c(cc1C1CCCCC1)c1c3n2CCN=C3CCC1	i	i	i	i	135	i	i	i
NS(=O)(=O)c1ccc(NC(=O)COC(=O)C2CCCCC2)cc1	i	i	i	i	i	nt	nt	nt
Cc1ccc(-n2c(O)c(C=NCc3ccccn3)c3ccccc3c2=O)cc1	i	129	i	i	i	i	i	i
O=C(CSc1nc(=O)n2ccccc2n1)NCc1ccccc1	i	nt	nt	i	nt	nt	nt	nt
Cc1ccc(/C=C/C(=O)NC2=NCCS2)cc1	i	i	i	i	144	i	i	i
Cn1cccc1C(=O)NCc1ccc(S(N)(=O)=O)cc1	i	i	i	i	i	nt	nt	nt
CN(C)CCCN(C(=O)CCSc1ccccc1)c1nc2cc3c(cc2s1)OCO3	i	i	i	i	153.0	i	i	i
CN(C(=O)NC(=O)C1=C(N2CCOCC2)/C(=C/c2ccccc2)CC1)S(C)(=O)=O	i	2.0[inhibitor]	i	i	-2.0[inhibitor]	i	i	i
COc1ccc(Br)cc1CN1CCN(Cc2c[nH]c3ccccc23)CC1	i	i	27	i	i	i	i	i
CCc1cc(C(=O)NC2CCCN(Cc3ccccc3F)C2)n(C)n1 (stereo not given)	i	i	i	i	i	nt	nt	nt
CCOC(=O)C1(Cc2ccc(Cl)cc2)CCN(C(=O)c2cc(C)nc(C)n2)CC1	i	i	i	i	i	nt	nt	nt
CCCC(C)n1[nH]c(=O)cc1N (stereo not given)	i	i	i	i	i	nt	nt	nt
O=C(NCC1CCCO1)C1CC(=O)N(c2ccccc2)C1 (stereo not given)	i	i	i	i	i	nt	nt	nt
O=C(CNCCC1=CCCCC1)Nc1ccc(N2CCCCCC2)cc1	i	i	i	i	188	i	i	i
COCCCNC(=O)C[C@H]1C[C@H](C(=O)N2CCCCC2)[C@@]2(CCc3ccccc3)c3[nH]c4cc(-c5ccco5)ccc4c3CCN2C1=O	i	nt	nt	nt	nt	nt	nt	nt
Cc1ccc(C2CCN(C(=S)NC(C)C)C2)cc1 (stereo not given)	i	48[inhibitor]	i	i	i	i	i	i
CN1CCN(C(=S)c2cn(CCOc3ccccc3F)c3ccccc23)CC1	i	i	i	i	-9.0	nt	nt	nt
Oc1ccccc1-c1nnc(-c2ccc(C(F)(F)F)cc2)o1	i	81[inhibitor]	i	i	i	i	i	i
CCC(CC)n1[nH]c(=O)cc1N	i	128.0	i	i	i	i	i	i
Cc1sc(NC(=O)c2ccccc2)c(C(c2ccccn2)N2CCN(CCO)CC2)c1C (stereo not given)	i	140	i	i	i	1.0[inhibitor]	i	2.0
SMILES	Apaf1 inhib	MEKK3 PB1 HTS	MEKK2mut PB1 HTS	UBC13 polyUb	MEKK2 WT-MEK5	MEKK2wt confirm	MEKK2mut-MEK5	MEKK3-MEK5 inh
Cc1cccc(NC(=O)CNC(=O)CSc2nnc(C(F)(F)F)n2C)c1C	i	nt	nt	i	nt	nt	nt	nt
COc1ccc(-n2nc3ccc(NS(C)(=O)=O)cc3n2)cc1Cl	i	i	i	i	i	nt	nt	nt
N#CC(C#N)=Cc1cc2ccccc2nc1N1CCOCC1	i	135	i	i	i	i	i	i
CC1CC(C)CN(C(=O)C2CCN(S(=O)(=O)c3cccc4cccnc34)CC2)C1 (stereo not given)	i	i	i	i	i	nt	nt	nt
Cc1c(Cl)cccc1NC(=O)C1CC2CCC1C2 (stereo not given)	i	nt	nt	i	nt	nt	nt	nt
O=C(CN1c2cccc3cccc(c23)S1(=O)=O)Nc1ccc(F)c(F)c1F	i	nt	nt	i	nt	nt	nt	nt
COc1ccc(C(C)=O)cc1COC(=O)CNC(=O)c1ccccc1F	i	138.0	i	i	i	i	i	i
Cc1ccc(-n2nc(C)c3c(C)c(CCC(=O)Nc4ccc(CN5CCCC5)cc4)c(C)nc32)cc1	i	i	i	i	191	i	i	i
COC(=O)c1ccccc1NC(=O)C1CC(=O)N(c2ccc(C)c(C)c2)C1 (stereo not given)	i	131.0	i	i	i	i	i	i
Cc1cc(C)c2oc(=O)cc(CN3CCCCC3)c2c1	i	i	i	i	i	nt	nt	nt
CCOc1ccc(CCNC(=O)c2nnc(CS(=O)(=O)c3ccccc3)o2)cc1OCC	i	i	i	i	i	nt	nt	nt
O=C1CCCC2=C1C(c1ccc(Cl)cc1)n1c(s/c(=C\c3ccc4ccncc4c3)c1=O)=N2 (stereo not given)	i	141.0	i	i	i	i	i	i
CCCCC1=CC2=C(c3ccco3)C(=O)C(C)(OC(=O)c3ccc(OC)cc3)C(=O)C2=CN1C(CO)CO (stereo not given)	i	i	i	i	144	i	i	i
CCOc1ccc(S(=O)(=O)N(CC)CC)cc1NC(=O)c1ccc(N2CCCC2=O)cc1	i	i	i	i	i	nt	nt	nt
COCCNC(=S)NN=C1CCCCCC1	nt	4.0[inhibitor]	i	nt	7.0[inhibitor]	i	i	i
CCOc1ccc(NC(=O)CN(C)C(=O)c2ccccc2-n2cnnn2)cc1OCC	i	nt	nt	i	nt	nt	nt	nt
Cc1cc2ccccc2n1CCNC(=O)c1cccs1	i	34[inhibitor]	i	i	9.0[inhibitor]	i	i	70
O=C(N/N=C/c1ccccc1F)NC12CC3CC(CC(C3)C1)C2	i	i	i	i	i	nt	nt	nt
Cc1ccc(C2=NNC(=O)C(c3c[nH]c4ccccc34)C2)cc1 (stereo not given)	i	128	i	i	i	i	i	i
Cc1ccc(CNC(=O)COC(=O)c2cccc(S(=O)(=O)N3CCCCC3)c2)cc1	i	nt	nt	i	nt	nt	nt	nt
CC(=O)c1cccc(CN2CCC(C(=O)Nc3ccc(-c4cccc(C)c4)cc3)CC2)c1	i	i	i	i	176.0	i	i	i
O=C(Nc1cccc(F)c1)C1CCN(C(=O)c2ccc(Cl)cc2)CC1	i	145.0	i	i	i	i	i	i

Bioassay records (PubChem)
